Compound activity (PubChem)
An excerpt weighted towards active compounds, which were near 2.4% of everything screened.
697 NFkB inh = lowers PMA/ionomycin-induced NF-kB signal in 697 B cells. AID 435022. inhibition, % at 4 µM. 0.33% of 330,000 active. 697 B-cell NF-kB luciferase reporter, 16 h; in the data active = inhibition above about 35%
Jurkat NFkB inh = lowers PMA/ionomycin-induced NF-kB signal in Jurkat cells | 0.53% of 330,000 active | inhibition, % at 4 µM | PMA/ionomycin-induced NF-kB luciferase reporter, luminescence; in the data active = inhibition above about 50%
NR2E3 ag-1 = agonists of human nuclear receptor NR2E3 | Q9Y5X4 | GST-NR2E3/biotin-RetCOR TR-FRET, 1536-well | inhibition of corepressor binding, % at 4.78 µM | 0.12% of 320,000 active;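 active = percent inhibition above the cutoff of mean plus 3 SD of all tested compounds, set per screening campaign, cut at about 20% in these data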;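 note: 0% = DMSO wells and 100% = biotin wells as full block of FRET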
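system = GST-tagged NR2E3 plus biotinylated RetCOR corepressor | input = 1.35 nM GST-NR2E3 | also added = 7 nM biotin-RetCOR | schedule = 5 h incubation at 4 °C | measured by = TR-FRET with europium anti-GST and streptavidin-D2, 340 nm excitation | read-out = percent loss of FRET ratio relative to control wells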
aDG glyco up = increases alpha dystroglycan glycosylation | Pro5-aDG cells, alpha-DG glycosylation AlphaScreen (IIH6); 0% Pro5, 100% B10-LARGE cell signal | activation, % at 10 µM | 0.22% of 360,000 active | AID 624168;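 active = activation of at least 8% versus controls, or a plate z-score of at least 8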;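 note: Pro5 are CHO cells carrying HIG-tagged alpha-DG that lacks glycosylation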
NR2E3 ag-2 = agonists of human NR2E3 nuclear receptor. CHO-S Gal4-NCOR/VP16-NR2E3 two-hybrid, luciferase. inhibition of corepressor binding, % at 3.98 µM. 0.35% of 360,000 active. Q9Y5X4. AID 602229;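 active = inhibition above the mean of all tested compounds plus 3 SD, cut at about 70% in these data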;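 note: 0% = DMSO with NR2E3 transfected cells and 100% = cells lacking NR2E3 construct; higher means lower luciferase signal from less NR2E3 corepressor binding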
MPTP block = blocks calcium-induced mitochondrial swelling. inhibition, % at 10 µM. isolated mouse mitochondria, Ca2+ swelling absorbance, 30 min. 1.4% of 360,000 active. AID 602449;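 active = inhibition of 50% or more, scaled per plate between neutral and stimulator controls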;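 note: 0% = DMSO wells given calcium and 100% = 1 mM EGTA wells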
NR2E3 ag confirm = confirmation of human NR2E3 nuclear receptor agonists; shares compounds with NR2E3 ag-1; activation (reported as inhibition), % at 3.98 µM; cell-free NR2E3 corepressor release, TR-FRET, 5 h; AID 2379; 39% of 360 active; in the data active = activation above about 20%
PPARg-NCOR2 ctr = PPARg-NCOR2 interaction agonism, NR2E3 counter-screen | shares compounds with NR2E3 ag-1 | TR-FRET PPARg-NCOR2 coregulator interaction, biochemical | inhibition, % at 3.98 µM | 45% of 360 active | AID 504787; in the data active = inhibition above about 20%;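 note: 0% = DMSO vehicle and 100% = wells without protein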
Target sequence (P37231 whole entry, looked up): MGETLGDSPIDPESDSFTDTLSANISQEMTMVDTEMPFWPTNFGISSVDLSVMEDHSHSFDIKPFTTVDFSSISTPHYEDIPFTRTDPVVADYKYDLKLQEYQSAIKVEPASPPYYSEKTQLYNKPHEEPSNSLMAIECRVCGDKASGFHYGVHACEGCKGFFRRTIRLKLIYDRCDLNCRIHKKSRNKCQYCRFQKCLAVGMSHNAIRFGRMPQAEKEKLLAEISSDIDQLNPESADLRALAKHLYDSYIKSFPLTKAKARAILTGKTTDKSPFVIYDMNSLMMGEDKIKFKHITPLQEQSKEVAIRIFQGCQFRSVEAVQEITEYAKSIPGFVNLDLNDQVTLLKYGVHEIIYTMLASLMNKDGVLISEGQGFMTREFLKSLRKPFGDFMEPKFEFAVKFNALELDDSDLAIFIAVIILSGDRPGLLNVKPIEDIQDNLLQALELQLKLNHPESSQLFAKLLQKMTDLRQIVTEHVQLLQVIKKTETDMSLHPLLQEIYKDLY
Target sequence (Q9Y618 whole entry, looked up): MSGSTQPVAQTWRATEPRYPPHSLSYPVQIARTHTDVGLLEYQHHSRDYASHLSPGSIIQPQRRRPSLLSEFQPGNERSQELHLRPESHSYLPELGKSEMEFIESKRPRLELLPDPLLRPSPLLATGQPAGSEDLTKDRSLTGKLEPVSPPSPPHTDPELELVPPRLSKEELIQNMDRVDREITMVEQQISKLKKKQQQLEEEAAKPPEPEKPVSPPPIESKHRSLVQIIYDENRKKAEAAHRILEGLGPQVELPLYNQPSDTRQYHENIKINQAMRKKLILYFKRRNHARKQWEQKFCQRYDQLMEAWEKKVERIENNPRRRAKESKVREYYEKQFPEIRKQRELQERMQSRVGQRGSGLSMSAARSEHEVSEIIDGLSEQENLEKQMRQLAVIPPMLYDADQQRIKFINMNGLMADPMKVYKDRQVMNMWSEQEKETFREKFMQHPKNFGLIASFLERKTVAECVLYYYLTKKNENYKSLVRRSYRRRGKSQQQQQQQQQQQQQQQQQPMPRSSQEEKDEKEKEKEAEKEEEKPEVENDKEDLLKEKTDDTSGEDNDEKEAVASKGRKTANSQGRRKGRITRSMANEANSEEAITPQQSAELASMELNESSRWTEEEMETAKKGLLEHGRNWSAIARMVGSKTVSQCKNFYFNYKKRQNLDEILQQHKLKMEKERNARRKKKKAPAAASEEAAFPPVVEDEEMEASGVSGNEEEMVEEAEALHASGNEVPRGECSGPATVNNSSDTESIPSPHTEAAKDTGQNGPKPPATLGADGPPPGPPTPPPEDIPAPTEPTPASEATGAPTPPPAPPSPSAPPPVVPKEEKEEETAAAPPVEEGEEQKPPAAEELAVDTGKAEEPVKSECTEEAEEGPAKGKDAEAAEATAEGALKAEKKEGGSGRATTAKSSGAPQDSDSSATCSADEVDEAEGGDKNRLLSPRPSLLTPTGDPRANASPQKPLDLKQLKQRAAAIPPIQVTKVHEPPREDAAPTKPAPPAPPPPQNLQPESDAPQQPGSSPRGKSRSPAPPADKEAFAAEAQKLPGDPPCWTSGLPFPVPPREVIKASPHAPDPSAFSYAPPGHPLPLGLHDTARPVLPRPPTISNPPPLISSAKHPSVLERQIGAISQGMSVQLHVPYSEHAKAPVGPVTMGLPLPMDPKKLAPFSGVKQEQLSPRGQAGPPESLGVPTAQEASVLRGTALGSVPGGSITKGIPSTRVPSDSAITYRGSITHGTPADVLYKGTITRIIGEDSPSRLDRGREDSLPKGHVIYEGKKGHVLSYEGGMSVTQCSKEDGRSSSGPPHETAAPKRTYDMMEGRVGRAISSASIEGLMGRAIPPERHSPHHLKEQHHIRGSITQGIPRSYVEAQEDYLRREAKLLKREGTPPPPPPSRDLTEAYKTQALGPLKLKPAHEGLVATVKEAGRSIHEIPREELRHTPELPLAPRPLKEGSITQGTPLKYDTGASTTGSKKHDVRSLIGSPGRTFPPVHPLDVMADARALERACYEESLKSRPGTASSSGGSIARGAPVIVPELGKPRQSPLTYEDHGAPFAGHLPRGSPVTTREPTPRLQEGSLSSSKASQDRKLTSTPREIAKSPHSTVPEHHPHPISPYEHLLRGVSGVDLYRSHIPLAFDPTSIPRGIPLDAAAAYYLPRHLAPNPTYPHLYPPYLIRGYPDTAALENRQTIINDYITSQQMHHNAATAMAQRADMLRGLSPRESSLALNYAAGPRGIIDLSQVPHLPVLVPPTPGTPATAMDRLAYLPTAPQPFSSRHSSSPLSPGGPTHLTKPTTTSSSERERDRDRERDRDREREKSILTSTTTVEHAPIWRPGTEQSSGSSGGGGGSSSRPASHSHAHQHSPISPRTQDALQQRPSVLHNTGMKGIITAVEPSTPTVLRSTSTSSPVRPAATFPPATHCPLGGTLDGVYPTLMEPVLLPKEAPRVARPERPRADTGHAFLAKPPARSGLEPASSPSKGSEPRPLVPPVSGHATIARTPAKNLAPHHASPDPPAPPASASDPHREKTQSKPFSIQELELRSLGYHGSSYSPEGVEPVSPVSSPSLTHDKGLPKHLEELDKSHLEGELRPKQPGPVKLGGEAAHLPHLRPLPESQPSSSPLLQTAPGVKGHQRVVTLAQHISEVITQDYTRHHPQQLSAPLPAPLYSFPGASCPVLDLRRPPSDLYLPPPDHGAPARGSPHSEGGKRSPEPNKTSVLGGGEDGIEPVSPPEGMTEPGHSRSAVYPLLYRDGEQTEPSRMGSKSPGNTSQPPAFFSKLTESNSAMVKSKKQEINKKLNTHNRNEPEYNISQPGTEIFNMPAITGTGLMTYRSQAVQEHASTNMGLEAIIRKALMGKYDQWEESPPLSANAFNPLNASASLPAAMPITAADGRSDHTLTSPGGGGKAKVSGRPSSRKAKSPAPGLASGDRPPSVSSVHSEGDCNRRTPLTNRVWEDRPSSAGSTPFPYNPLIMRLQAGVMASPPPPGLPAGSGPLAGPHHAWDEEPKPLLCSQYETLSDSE
Jurkat NFkB conf = inhibitors of the PMA/ionomycin-induced NF-kB reporter in Jurkat cells, retest | Jurkat NF-kB luciferase, 16 h | shares compounds with Jurkat NFkB inh | inhibition, % at 4 µM | AID 435020 | 27% of 2,700 active;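 active = inhibition reaching about 45% at 4 µM in either replicate, limit read from the data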;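 note: plate controls were PMA/ionomycin stimulated DMSO wells for no effect and unstimulated DMSO wells for full effect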
MPTP counter = Rhodamine 123 counter-screen of mitochondrial pore hits; shares compounds with MPTP block; isolated mitochondria, membrane potential, Rhodamine 123 fluorescence; inhibition, % at 10 µM; 78% of 5,000 active; in the data active = inhibition above about 22%;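 note: 0% = DMSO vehicle and 100% = positive control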
MPTP swell DR = dose response confirmation of mitochondrial permeability transition pore inhibitors; 58% of 780 active; shares compounds with MPTP block; isolated mitochondria swelling, absorbance; IC50, µM; in the data active = IC50 below about 20 µM
MPTP counter DR = MPTP inhibitor counter-screen activity, dose response; shares compounds with MPTP block; isolated mitochondria counterscreen, fluorescence read-out; IC50, µM; 49% of 780 active; AID 651564; in the data active = IC50 below about 80 µM
An asterisk follows results filed as active; . = not tested or not shown.

SMILES	697 NFkB inh	Jurkat NFkB inh	NR2E3 ag-1	aDG glyco up	NR2E3 ag-2	MPTP block	Jurkat NFkB conf	others
O=C(Nc1ccc(Oc2ccccc2)cc1)c1csc([C@@H]2C[C@H](O)[C@@H](CO)O2)n1	.	.	.	0.1	-8.5	2.1	.
CCC1=NN2C(=N)/C(=C\c3ccc(SCc4ccco4)o3)C(=O)N=C2S1	-3.6	11.2	0.2	0.2	-22.5	1.0	.
COc1ccc2oc(=Nc3cc(F)ccc3F)c(C(N)=O)cc2c1	-63.8	65.3*	-0.7	-0.3	-14.1	-1.0	24.8
CCOC(=O)C1=C(c2ccccc2)O/C(=C(/C#N)C(F)(F)F)S1	-229.7	74.7*	3.4	.	.	.	54.0*
Cn1c(=O)n(CC(=O)NCC2CCCO2)c(=O)c2c3c(sc21)CCCC3 (stereo not given)	14.7	-9.6	-2.5	0.5	-0.2	1.2	.
NC[C@H](Cc1ccccc1)NCCCCC1CCCCC1	-5.2	5.6	4.9	-0.2	15.4	0.2	.
O=C(c1cn(-c2ccccc2)nc1-c1cccs1)N(CCO)Cc1ccccc1	-33.3	-17.5	2.4	0.3	3.8	-2.9	.
CN1CCN(NC(=O)c2cc(-c3ccc(Br)s3)nc3ccccc23)CC1	9.9	-7.7	26.5*	1.0	-9.2	82.1*	.	NR2E3 ag confirm=16.1;PPARg-NCOR2 ctr=19.9*;MPTP counter=-17.4;MPTP swell DR=15.1*;MPTP counter DR=>80
CCNc1nc(NCC)nc(SCCOc2ccc(C)cc2)n1	-45.1	-19.5	2.7	0.6	-7.3	4.6	.
Cc1ccn2c(CNCc3cnn(C)c3)c(C(=O)N3CCCCCC3)nc2c1	4.1	2.7	-7.3	0.0	-4.1	-1.2	.
CCOC(=O)/C(C#N)=C1/C=C(C)NC(c2ccccc2O)=N1	-5.8	14.3	22.9*	0.5	20.3	94.3*	.	NR2E3 ag confirm=13.0;PPARg-NCOR2 ctr=10.1;MPTP counter=88.6*
C#CCOCCOCCOCCNc1nc(N2CCN(C(=O)CCCCCCCCCCNC(=O)Cn3cc(CCCCCN)nn3)CC2)nc(N2CCN(C(=O)CCCCCCCCCCNC(=O)Cn3cc(C[C@@H](C)O)nn3)CC2)n1	-19.3	7.7	0.7	-0.1	-15.1	-5.5	.
Cc1cc(C)nc(S/C=C/C(=O)c2ccc(F)cc2)n1	-155.4	69.5*	-0.1	.	.	.	-1.2
COc1ccc(NC2c3ccccc3C(=O)N2c2ccccn2)cc1 (stereo not given)	3.9	9.6	-0.2	0.0	-40.0	1.7	.
O=C(COc1ccc2ccccc2c1Br)Nc1ccncc1	0.3	55.9*	3.3	0.7	-18.1	91.9*	31.6	MPTP counter=81.6*
Cc1ccc([C@@H]2C[C@H]3[C@@H](CN2S(=O)(=O)c2ccc(Cl)cc2)C(=O)C[C@@H](c2ccc(Cl)cc2)N3S(=O)(=O)c2ccccc2C)cc1	.	.	.	0.0	-12.9	0.7	.
O=C(N/N=C/c1ccccc1)c1[nH]c2ccc(Br)cc2c1-c1ccccc1	34.4	57.8*	2.0	-0.3	-10.7	86.3*	8.3	MPTP counter=90.2*
CC(C)(C)c1ccc(C(=O)Nc2ccc([N+](=O)[O-])cn2)cc1	-95.8	-182.3	-0.2	-0.1	-101.4	2.4	-113.0
CCCC(=O)Nc1nc2ccc(S(=O)(=O)N3CCCCC3)cc2s1	-49.1	52.5*	-2.8	0.1	-7.1	-0.5	49.1
Cc1ccc(-n2ncc3c(N4CCN(c5ccccc5)CC4)ncnc32)c(C)c1	-39.3	59.5*	-1.2	0.4	-15.4	51.4*	38.6	MPTP counter=33.5*
COc1ccc(C2SCC(=O)N2CCc2ccc(OC)c(OC)c2)cc1 (stereo not given)	-28.0	65.2*	1.7	0.8	-3.9	70.6*	38.6	MPTP counter=33.3*
COc1ccc(NC(=O)COc2cc(C)cc(C)c2)cc1S(=O)(=O)N1CCCCC1	-54.3	56.6*	-1.3	0.4	13.3	0.0	23.2
CC[N+]1(C)[C@@H]2CC[C@H]1CC(OC(=O)[C@H]1CCC(C(=O)OC3C[C@H]4CC[C@@H](C3)[N+]4(C)CC)(c3ccccc3)c3ccccc31)C2 (stereo not given in full)	0.7	6.8	5.2	0.4	14.8	-1.1	.
COc1ccc(-c2cc(C(=O)N3CCN(c4ccccc4)CC3)c3ccccc3n2)cc1	-52.3	60.2*	-2.7	-0.8	-107.2	1.7	-11.4
CC(=O)c1sc2c(c1OC(=O)c1ccc(Cl)cc1Cl)c(=O)n(-c1ccccc1)c(=S)n2-c1ccccc1	-15.0	68.8*	8.4	0.0	-37.7	0.6	86.9*
SMILES	697 NFkB inh	Jurkat NFkB inh	NR2E3 ag-1	aDG glyco up	NR2E3 ag-2	MPTP block	Jurkat NFkB conf	others
O=[N+]([O-])c1ccc(C[n+]2cccc3c4ccccc4ccc32)cc1	2.4	10.5	1.4	-0.5	-13.7	-1.2	.
CCN(CC)c1ccc2c(-c3ccc(S(=O)(=O)O)cc3S(=O)(=O)[O-])c3ccc(=[N+](CC)CC)cc-3oc2c1	25.0	22.8	46.2*	0.0	5.4	64.4*	.	NR2E3 ag confirm=41.0*;PPARg-NCOR2 ctr=48.5*;MPTP counter=1.0
COc1ccc(C2=NN3C(C2)c2ccccc2OC3c2cccs2)cc1 (stereo not given)	-121.3	-94.5	-2.8	-0.1	-159.7	-0.2	.
CC(C)(C)OC(=O)NCCCCCc1cn(CC(=O)NCCCCCCCCCCC(=O)N2CCN(C(=O)OC(C)(C)C)CC2)nn1	-13.0	55.2*	5.6	0.4	-33.8	94.3*	55.5*	MPTP counter=-1.5;MPTP swell DR=1.99*;MPTP counter DR=<2.5*
CC1=C([N+](=O)[O-])C(c2ccccc2)C2=C(N1)c1ccccc1C2=O (stereo not given)	16.9	61.2*	-2.9	-0.5	-144.1	87.8*	46.8*	MPTP counter=65.3*
Cc1cccc(CC(=O)NCCN2CCCCC2)c1	4.0	10.6	2.0	-0.2	-18.2	-0.6	.
COCC(C)Nc1ncnc2c1cnn2-c1ccc(Cl)cc1 (stereo not given)	-191.1	-174.8	3.1	0.0	-142.2	4.2	-100.5
COc1ccc(-c2nnc(SCC(=O)Nc3ccccc3OC)o2)cc1	-43.6	-182.9	-0.5	-0.2	-46.1	-1.6	-18.5
COc1cccc(C#Cc2ccc3c(c2)O[C@H](CN(C)C)[C@@H](C)CN([C@@H](C)CO)S3(=O)=O)c1	.	.	.	0.7	0.4	-2.4	.
C=CCCC(=O)Nc1nc(C)c(-c2csc(Nc3ccccc3OC)n2)s1	-36.5	53.0*	-1.3	0.4	-0.1	-1.0	16.1
Cc1cc(=O)n(-c2ccc(C(=O)O)cc2)[nH]1	-27.6	-1.6	14.4	0.1	-24.0	-0.6	.
O=C(O)C(=O)/C(=C\c1ccc(Cl)cc1)c1ccc2ccccc2n1	-83.7	-156.4	-2.1	-0.2	-57.7	-9.3	-54.0
N#CCCN(Cc1ccccc1)C(=O)Nc1ccc2c(c1)CCO2	1.0	-4.2	2.5	-0.1	-0.3	0.0	.
COc1ccc2nc(NC(=O)c3ccccc3[N+](=O)[O-])sc2c1	-51.7	-19.6	1.5	0.1	-78.8	0.6	.
Nc1nc(SCC(=O)Nc2ccc([N+](=O)[O-])cc2)n[nH]1	-12.9	-5.8	-1.4	-0.1	-10.2	1.2	.
